The term IC50 denotes the point on the concentration scale where inhibition reaches its midpoint. A low value points to greater potency in that assay.

Test [1] concerns the target Delta-type opioid receptor (Mus musculus) (UniProt P32300). The conditions noted are these: Vas deferens; 2 nM.
The target of test [2] is T1, Adrenergic receptor alpha-1 (Rattus norvegicus, UniProt P15823+P23944+P43140).
T1 sequence (P15823 whole entry): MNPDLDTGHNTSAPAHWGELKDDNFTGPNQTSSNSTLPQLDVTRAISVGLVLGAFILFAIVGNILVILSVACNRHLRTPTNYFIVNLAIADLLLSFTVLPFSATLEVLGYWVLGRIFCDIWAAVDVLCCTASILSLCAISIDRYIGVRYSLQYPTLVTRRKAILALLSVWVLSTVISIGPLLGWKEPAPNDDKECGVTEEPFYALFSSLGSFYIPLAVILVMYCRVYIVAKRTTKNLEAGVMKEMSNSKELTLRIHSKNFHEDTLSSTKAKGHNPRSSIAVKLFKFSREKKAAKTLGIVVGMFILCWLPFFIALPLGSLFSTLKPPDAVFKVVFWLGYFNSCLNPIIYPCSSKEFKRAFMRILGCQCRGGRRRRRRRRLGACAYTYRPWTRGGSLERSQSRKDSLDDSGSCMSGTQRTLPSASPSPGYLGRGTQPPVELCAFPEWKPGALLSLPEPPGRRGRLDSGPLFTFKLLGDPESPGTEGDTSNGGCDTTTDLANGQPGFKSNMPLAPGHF
T1 sequence (P23944 whole entry): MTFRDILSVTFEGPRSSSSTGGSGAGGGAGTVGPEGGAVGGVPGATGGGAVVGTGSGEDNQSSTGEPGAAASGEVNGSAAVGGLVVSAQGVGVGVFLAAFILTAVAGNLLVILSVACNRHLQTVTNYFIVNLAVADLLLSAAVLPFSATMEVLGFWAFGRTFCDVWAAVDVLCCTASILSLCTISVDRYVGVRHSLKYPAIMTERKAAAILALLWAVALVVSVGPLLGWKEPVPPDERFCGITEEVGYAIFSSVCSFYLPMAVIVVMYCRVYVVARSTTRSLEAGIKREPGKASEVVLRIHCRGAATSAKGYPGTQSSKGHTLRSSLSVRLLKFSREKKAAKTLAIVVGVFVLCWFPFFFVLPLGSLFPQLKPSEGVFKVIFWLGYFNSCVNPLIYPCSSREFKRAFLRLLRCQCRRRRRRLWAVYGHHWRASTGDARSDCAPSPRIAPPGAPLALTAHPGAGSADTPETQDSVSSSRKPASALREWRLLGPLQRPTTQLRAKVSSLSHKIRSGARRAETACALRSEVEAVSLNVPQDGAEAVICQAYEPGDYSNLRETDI
T1 sequence (P43140 whole entry): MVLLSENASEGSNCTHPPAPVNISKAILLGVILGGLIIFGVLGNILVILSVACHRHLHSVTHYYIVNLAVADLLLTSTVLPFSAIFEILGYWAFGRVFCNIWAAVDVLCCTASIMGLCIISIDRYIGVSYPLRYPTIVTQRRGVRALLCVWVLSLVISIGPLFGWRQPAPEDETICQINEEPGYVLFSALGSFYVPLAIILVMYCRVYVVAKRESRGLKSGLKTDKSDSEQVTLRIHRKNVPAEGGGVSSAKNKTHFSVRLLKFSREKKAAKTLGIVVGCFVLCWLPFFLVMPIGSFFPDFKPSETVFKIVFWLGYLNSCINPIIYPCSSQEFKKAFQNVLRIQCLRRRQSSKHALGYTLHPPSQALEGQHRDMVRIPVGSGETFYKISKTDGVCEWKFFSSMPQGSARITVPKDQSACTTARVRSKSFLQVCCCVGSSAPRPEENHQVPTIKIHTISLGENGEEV
Nature of the test: Tested for affinity against alpha-adrenergic using [3H]WB-4101 in rat brain. In kind it is tissue-based. In outline: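 Radioligand binding in cortical membranes from male Sprague-Dawley rats (110-150 g). Ligands: [3H]serotonin for 5-HT1, [3H]QNB for muscarinic, [3H]WB4101 for α1, [3H]clonidine for α2, [3H]dihydroalprenolol for β-adrenergic.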

Test [3] deals with Mu-type opioid receptor (Mus musculus) (UniProt P42866). Nature of the test: Antagonistic activity towards morphine induced mu-opioid receptor by mouse writhing assay at 1.25 mg/kg subcutaneously. The test is classed as functional, organism-based. Further details: dose 1.25 mg/kg. In outline:
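Mouse acetic acid writhing: 0.6% acetic acid ip, writhes counted for 10 min starting 5 min after injection. Agonist (morphine 1.25 mg/kg or U50,488 2.5 mg/kg) and antagonist given sc 20 min before acid. 5 mice/point, ≥5 doses varied 2-fold, each mouse used once. AD50 = antagonist dose reducing agonist-induced writhing inhibition to 50%.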
(Writhing tests count abdominal constrictions after an irritant is injected.)

Chain of Mu-type opioid receptor (Mus musculus) (P42866 whole entry): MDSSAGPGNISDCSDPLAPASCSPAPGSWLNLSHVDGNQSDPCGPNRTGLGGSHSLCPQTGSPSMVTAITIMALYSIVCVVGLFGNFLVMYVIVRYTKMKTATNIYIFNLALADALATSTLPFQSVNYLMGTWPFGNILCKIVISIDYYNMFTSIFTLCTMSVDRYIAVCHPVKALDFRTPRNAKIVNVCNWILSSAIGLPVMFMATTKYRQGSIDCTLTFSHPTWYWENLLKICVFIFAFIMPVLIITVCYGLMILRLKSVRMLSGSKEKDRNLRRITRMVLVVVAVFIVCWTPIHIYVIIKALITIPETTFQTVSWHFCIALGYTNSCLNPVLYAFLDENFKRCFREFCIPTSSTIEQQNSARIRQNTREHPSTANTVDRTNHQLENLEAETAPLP
Chain of Delta-type opioid receptor (Mus musculus) (P32300 whole entry): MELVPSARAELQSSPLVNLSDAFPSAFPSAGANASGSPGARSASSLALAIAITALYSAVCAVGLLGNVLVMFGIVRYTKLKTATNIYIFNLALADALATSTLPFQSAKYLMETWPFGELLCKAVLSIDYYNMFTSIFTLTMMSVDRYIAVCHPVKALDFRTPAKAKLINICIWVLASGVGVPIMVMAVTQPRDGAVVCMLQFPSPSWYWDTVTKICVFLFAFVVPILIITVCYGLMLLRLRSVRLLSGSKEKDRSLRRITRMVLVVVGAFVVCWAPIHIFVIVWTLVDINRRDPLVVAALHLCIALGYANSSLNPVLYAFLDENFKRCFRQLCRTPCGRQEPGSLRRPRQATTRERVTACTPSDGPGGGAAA

`C[C@H]1CN(CC[C@H](O)C2CCCCC2)CC[C@@]1(C)c1cccc(O)c1`: the Ke in test [1] was found to be 1.64 nM. The IC50 in test [2] was more than 5 µM. The molecule further had an AD50 in test [3] of 0.015 mg/kg.

These data come from ChEMBL document CHEMBL1127053, “3,4-Dimethyl-4-(3-hydroxyphenyl)piperidines: opioid antagonists with potent anorectant activity” (J Med Chem, 1993).
